Results: ChEMBL document CHEMBL4152256, “Structure-activity relationship of new antimalarial 1-aryl-3-susbtituted propanol derivatives: Synthesis, preliminary toxicity profiling, parasite life cycle stage studies, target exploration, and targeted delivery” (Eur J Med Chem, 2018)
Activity calls are given as the source filed them. The calls are words filed in the database; no cut-off is given here.

What was measured:
Plasmodium falciparum [1] = test: Antiplasmodial activity against chloroquine-sensitive Plasmodium falciparum 3D7 by [3H]-hypoxanthine incorporation assay; type: functional, organism-based
Method in brief: (§1)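 Blood-stage P. falciparum 3D7 and FCR-3 were tested by a modified [3H]-hypoxanthine incorporation assay. Chloroquine was the reference in all runs.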

[2] = Cytotoxicity against human HepG2A16 cells by MTT assay; type: cell-based
Method in brief: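 MTT viability assay on HepG2-A16 cells, giving CC50 values.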

[3] = Cytotoxicity against human HepG2A16 cells; type: cell-based
[4] = Selectivity index, ratio of CC50 for human HepG2A16 cells by MTT assay to IC50 for multidrug-resistant Plasmodium falciparum FCR-3; type: toxicity
Method in brief: (§2)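 HepG2-A16 human hepatoma cells were tested by MTT viability assay to give CC50. Blood-stage activity was measured against the multidrug-resistant P. falciparum FCR-3 strain by [3H]-hypoxanthine incorporation to give IC50. SI = CC50 HepG2 / FCR-3 IC50.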

Plasmodium falciparum [5] = test: Antiplasmodial activity against multidrug-resistant Plasmodium falciparum FCR-3 by [3H]-hypoxanthine incorporation assay; type: functional, organism-based, FCR-3/Gambia; method in brief: as §1
[6] = Selectivity index, ratio of CC50 for human HepG2A16 cells to IC50 for multidrug-resistant Plasmodium falciparum FCR-3; type: toxicity; method in brief: as §2
Plasmodium berghei = test: Antiplasmodial activity against Plasmodium berghei ANKA infected in mouse assessed as inhibition of parasitemia at 50 mg/kg/day, po for 4 consecutive days starting from 2 hrs post infection by MSF assay relative to control; type: functional
Method in brief: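 Swiss male mice (20 ± 2 g) infected ip with 10^7 P. berghei ANKA parasitized cells (day 0). Five per group dosed orally 2 h after infection and daily on days 0–3. Test compounds at 50 mg/kg/day in water:DMSO; chloroquine diphosphate at 3 mg/kg/day; vehicle controls. Parasitemia measured on day 4 by MSF assay; survival checked daily.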

Plasmodium falciparum [7] = test: Binding affinity to Plasmodium falciparum GRP94 nucleotide binding domain at 0.5 mM by SYPRO orange dye based DSF analysis
Method in brief: (§3)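 Recombinant P. falciparum Hsp90 or GRP94 nucleotide-binding domain (0.05–0.2 mg/mL, optimized per protein) in 25 mM HEPES pH 7.5, 250 mM NaCl. Compound final concentration was 0.5 mM, with SYPRO Orange at 1:1000. Samples were heated from 18 to 90 °C at 1 °C/min. Tm was taken as the Boltzmann-fit inflection point. ΔTm = Tm with ligand minus Tm without, and shifts beyond ±1 °C were counted significant.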

[8] = target: T1, HSP90 (Plasmodium falciparum 3D7) (UniProt Q8IL32); test: Binding affinity to Plasmodium falciparum HSP90 nucleotide binding domain by SPR analysis
T1 sequence (whole entry): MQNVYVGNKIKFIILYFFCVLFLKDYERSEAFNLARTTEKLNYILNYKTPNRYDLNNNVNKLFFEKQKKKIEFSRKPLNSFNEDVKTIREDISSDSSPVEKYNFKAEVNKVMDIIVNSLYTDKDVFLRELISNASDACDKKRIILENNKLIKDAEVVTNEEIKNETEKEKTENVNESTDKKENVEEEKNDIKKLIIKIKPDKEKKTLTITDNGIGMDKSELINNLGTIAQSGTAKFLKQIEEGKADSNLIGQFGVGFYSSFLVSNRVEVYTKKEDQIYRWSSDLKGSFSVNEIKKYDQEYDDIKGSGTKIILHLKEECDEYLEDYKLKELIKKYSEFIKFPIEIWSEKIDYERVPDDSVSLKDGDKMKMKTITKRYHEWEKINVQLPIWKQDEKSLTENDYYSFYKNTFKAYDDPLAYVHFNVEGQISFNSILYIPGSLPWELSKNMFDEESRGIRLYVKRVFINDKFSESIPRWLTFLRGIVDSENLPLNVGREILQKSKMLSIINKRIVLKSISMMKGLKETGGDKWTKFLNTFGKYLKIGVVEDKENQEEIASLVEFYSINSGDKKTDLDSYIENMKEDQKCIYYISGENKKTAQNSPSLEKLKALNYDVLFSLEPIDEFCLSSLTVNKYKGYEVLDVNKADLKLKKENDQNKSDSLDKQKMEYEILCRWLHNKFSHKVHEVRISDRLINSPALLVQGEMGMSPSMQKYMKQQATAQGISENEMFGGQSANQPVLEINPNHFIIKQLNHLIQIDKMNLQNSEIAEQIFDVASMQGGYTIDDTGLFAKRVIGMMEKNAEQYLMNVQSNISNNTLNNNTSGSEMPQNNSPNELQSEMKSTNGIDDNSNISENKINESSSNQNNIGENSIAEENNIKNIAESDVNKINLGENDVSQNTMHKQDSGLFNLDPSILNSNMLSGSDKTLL
Method in brief: (§4)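 Purified PfHsp90 and PfGRP94 nucleotide-binding domains were amine-coupled to a CM5 chip (3000 and 7000 RU, respectively), with a blank reference surface. Seven compound concentrations (0.4 nM–1 mM) were injected in triplicate at 30 µL/min, 25 °C, in random order. Running buffer: 10 mM HEPES pH 7.4, 150 mM NaCl, 0.005% P20, 1% DMSO, 2 mM MgCl2. Kd came from double-referenced sensorgrams.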

Plasmodium falciparum [9] = test: Binding affinity to Plasmodium falciparum GRP94 nucleotide binding domain by SPR analysis; method in brief: as §4
[10] = target: T1, HSP90 (Plasmodium falciparum 3D7); test: Binding affinity to Plasmodium falciparum HSP90 nucleotide binding domain at 0.5 mM by SYPRO orange dye based DSF analysis; method in brief: as §3

| SMILES | IC50 (Plasmodium falciparum [1]) | CC50 [2] | CC50 ([3]; HepG2A16 cells) | Ratio CC50/IC50 [4] | IC50 (Plasmodium falciparum [5]) | Ratio CC50/IC50 [6] | inhibition (Plasmodium berghei) | Activity (Plasmodium falciparum [7]) | Activity [8] | Activity (Plasmodium falciparum [9]) | Activity [10] | CC50 [3] | selectivity ratio ([6]; HepG2A16 cells, read-out: Ratio CC50/IC50) |
| --- | --- | --- | --- | --- | --- | --- | --- | --- | --- | --- | --- | --- | --- |
| COc1ccccc1N1CCN(CCC(O)c2ccc(F)cc2)CC1 (single isomer, unassigned; (+)) | 28.7 µM | 96 µM | > 145 µM | 8 | 12.2 µM | > 11.8 |  |  |  |  |  |  |  |
| OC(CCN1CCN(c2ccccc2C(F)(F)F)CC1)c1ccc(F)c2ccccc12 (stereo in doubt; 55) |  |  |  |  |  |  | inactive | inactive | inactive | inactive | inactive |  |  |
| O=[N+]([O-])c1ccc(N2CCC(NCCC(O)c3ccc(F)c4ccccc34)CC2)c(C(F)(F)F)c1 (stereo in doubt; 8) |  |  |  |  |  |  |  | inactive | inactive | inactive | inactive |  |  |
| O=[N+]([O-])c1ccc(N2CCC(NCCC(O)c3ccc(F)c4ccccc34)CC2)c(C(F)(F)F)c1 (single isomer, unassigned; (+)) | 0.48 µM | 38.3 µM |  | 201 | 0.19 µM | 420 |  |  |  |  |  | 37.6 µM |  |
| O=[N+]([O-])c1ccc(N2CCC(NCCC(O)c3ccc(F)c4ccccc34)CC2)c(C(F)(F)F)c1 (single isomer, unassigned; (-)) | 1.79 µM | 20 µM |  | 23 | 0.87 µM | 32 |  |  |  |  |  | 4.13 µM |  |
| COc1ccccc1N1CCN(CCC(O)c2ccc(F)cc2)CC1 (stereo in doubt; 66) |  |  |  |  |  |  |  | inactive | inactive | inactive | inactive |  |  |
| N#Cc1ccc(N2CCC(NCCC(O)c3ccc(F)c4ccccc34)CC2)c(C(F)(F)F)c1 (stereo in doubt; (-)-72) | 0.28 µM | 11 µM |  | 28 | 0.39 µM | 11 |  |  |  |  |  | 27.8 µM |  |
| Nc1ncnc2c1ncn2[C@@H]1O[C@H](COP(=O)(O)OP(=O)(O)O)[C@@H](O)[C@H]1O |  |  |  |  |  |  |  | Active |  |  | Active |  |  |
| OC(CCN1CCN(c2ccccc2C(F)(F)F)CC1)c1ccc(F)c2ccccc12 (single isomer, unassigned; (-)) | 0.88 µM | 18.2 µM |  | 91 | 0.2 µM | 308 |  |  |  |  |  | 61.5 µM |  |
| COc1ccccc1N1CCN(CCC(O)c2ccc(F)cc2)CC1 (single isomer, unassigned; (-)) | 1.24 µM | 14.3 µM |  | 22 | 0.66 µM | > 219.9 |  |  |  |  |  |  |  |
| N#Cc1ccc(N2CCC(NCCC(O)c3ccc(F)c4ccccc34)CC2)c(C(F)(F)F)c1 (stereo in doubt; 72) |  |  |  |  |  |  |  | inactive | inactive | inactive | inactive |  |  |
| N#Cc1ccc(N2CCC(NCCC(O)c3ccc(F)c4ccccc34)CC2)c(C(F)(F)F)c1 (single isomer, unassigned; (+)) | 5.72 µM | 18.8 µM |  | 29 | 0.65 µM | 58 |  |  |  |  |  | 79.9 µM |  |
| OC(CCN1CCN(c2ccccc2C(F)(F)F)CC1)c1ccc(F)c2ccccc12 (single isomer, unassigned; (+)) | 0.54 µM | 10.8 µM | 36.1 µM | 51 | 0.21 µM |  |  |  |  |  |  |  | 172 |
| Nc1ncnc2c1ncn2[C@@H]1O[C@H](COP(=O)(O)OP(=O)(O)OP(=O)(O)O)[C@@H](O)[C@H]1O |  |  |  |  |  |  |  | Active |  |  | Active |  |  |
